Converted amounts (≈) assume the structure as drawn. The source made the active and inactive calls. The calls are words filed in the database; no cut-off is given here.
Assays:
[1] = system: Mycobacterium tuberculosis; assay: Antitubercular activity against Mycobacterium tuberculosis H37Rv ATCC 27294/XDR-TB incubated for 28 days by agar dilution method; format: functional; conditions: 672 h
Procedure, shortened: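 Agar dilution: two-fold dilutions in Middlebrook 7H11 agar with OADC. Inoculum from fresh 7H11/OADC slants adjusted to 1 mg/mL wet weight in 0.05% Tween 80 saline, diluted 10^-2 (~10⁷ cfu/mL); 5 µL spotted per tube. Incubated 37 °C; MIC, lowest concentration fully inhibiting growth, read after 28 days, in triplicate.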

[2] = system: Escherichia coli; assay: Antibacterial activity against Escherichia coli at 1 mg/ml incubated for 18 hrs by well plate technique; format: functional; conditions: for zone of inhibition at 1000 µg/mL: read-out: DIZ
Procedure, shortened: (§1)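 Bacteria kept on nutrient agar at 37 °C, grown statically in nutrient broth (start ~10-100 cfu/mL) at 37 °C for 18-24 h. Suspensions diluted in saline and spread on nutrient agar, then wells cut with a cork borer. Compound in DMSO at 1 or 0.5 mg/mL added to wells, 37 °C, 18 h. Inhibition zone diameter measured minus DMSO value; triplicate; streptomycin standard.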

[3] = system: Escherichia coli; assay: Antibacterial activity against Escherichia coli at 0.5 mg/ml incubated for 18 hrs by well plate technique; format: functional; conditions: for zone of inhibition at 500 µg/mL: read-out: DIZ; procedure, shortened: as §1
[4] = system: Staphylococcus aureus; assay: Antibacterial activity against Staphylococcus aureus at 1 mg/ml incubated for 18 hrs by well plate technique; format: functional; conditions: for zone of inhibition at 1000 µg/mL: read-out: DIZ; procedure, shortened: as §1
[5] = system: Staphylococcus aureus; assay: Antibacterial activity against Staphylococcus aureus at 0.5 mg/ml incubated for 18 hrs by well plate technique; format: functional; conditions: for zone of inhibition at 500 µg/mL: read-out: DIZ; procedure, shortened: as §1
[6] = system: Pseudomonas aeruginosa; assay: Antibacterial activity against Pseudomonas aeruginosa at 1 mg/ml incubated for 18 hrs by well plate technique; format: functional; conditions: for zone of inhibition at 1000 µg/mL: read-out: DIZ; procedure, shortened: as §1
[7] = system: Pseudomonas aeruginosa; assay: Antibacterial activity against Pseudomonas aeruginosa at 0.5 mg/ml incubated for 18 hrs by well plate technique; format: functional; conditions: for zone of inhibition at 500 µg/mL: read-out: DIZ; procedure, shortened: as §1
[8] = system: Salmonella typhi; assay: Antibacterial activity against Salmonella typhi at 1 mg/ml incubated for 18 hrs by well plate technique; format: functional, Salmonella enterica subsp. enterica serovar Typhi; conditions: for zone of inhibition at 1000 µg/mL: Salmonella enterica, read-out: DIZ
Procedure, shortened: (§2)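 Well diffusion on nutrient agar; strains kept on nutrient agar at 37 °C, grown statically in nutrient broth 18-24 h at 37 °C, diluted in saline, 0.1 ml spread per plate. Compounds in DMSO at 1 and 0.5 mg/mL added to cork-bored wells; 18 h at 37 °C. Inhibition zone diameter measured, DMSO value subtracted; triplicate; streptomycin reference.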

[9] = system: Salmonella typhi; assay: Antibacterial activity against Salmonella typhi at 0.5 mg/ml incubated for 18 hrs by well plate technique; format: functional, Salmonella enterica subsp. enterica serovar Typhi; conditions: for zone of inhibition at 500 µg/mL: Salmonella enterica, read-out: DIZ; procedure, shortened: as §2
[10] = system: Aspergillus flavus; assay: Antifungal activity against Aspergillus flavus at 1 mg/ml incubated for 3 days; format: functional; conditions: for zone of inhibition at 1000 µg/mL: 72 h, read-out: IZ
Procedure, shortened: (§3)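 Well plate method on potato dextrose agar. Fungal stock suspended in distilled water with Tween 80 and swabbed over plates. Samples in DMSO at 1 and 0.5 mg/mL added to wells, incubated 25 °C for 3 days, then scored for inhibition zones; fluconazole standard.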

[11] = system: Aspergillus flavus; assay: Antifungal activity against Aspergillus flavus at 0.5 mg/ml incubated for 3 days; format: functional; conditions: for zone of inhibition at 500 µg/mL: 72 h, read-out: IZ; procedure, shortened: as §3
[12] = system: Chrysosporium keratinophilum; assay: Antifungal activity against Chrysosporium keratinophilum at 1 mg/ml incubated for 3 days; format: functional; conditions: for zone of inhibition at 1000 µg/mL: 72 h, read-out: IZ; procedure, shortened: as §3
[13] = system: Chrysosporium keratinophilum; assay: Antifungal activity against Chrysosporium keratinophilum at 0.5 mg/ml incubated for 3 days; format: functional; conditions: for zone of inhibition at 500 µg/mL: 72 h, read-out: IZ; procedure, shortened: as §3
[14] = system: Candida albicans; assay: Antifungal activity against Candida albicans at 1 mg/ml incubated for 3 days; format: functional; conditions: for zone of inhibition at 1000 µg/mL: 72 h, read-out: IZ; procedure, shortened: as §3
[15] = system: Candida albicans; assay: Antifungal activity against Candida albicans at 0.5 mg/ml incubated for 3 days; format: functional; conditions: for zone of inhibition at 500 µg/mL: 72 h, read-out: IZ; procedure, shortened: as §3
[16] = Antioxidant activity assessed as DPPH radical scavenging activity incubated for 10 mins by UV-visible spectrometry; format: physicochemical
Procedure, shortened: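 DPPH free-radical scavenging; absorbance read at 517 nm against a methanol blank. % scavenging = (A control − A sample)/A control × 100.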

[17] = Salmonella enterica subsp. enterica serovar Typhi

Work on Cc1nn2c(-c3nc4cc([N+](=O)[O-])ccc4[nH]3)c(-c3ccc(Cl)cc3)nc2s1 yielded an MIC [1] of 50 µg/mL (≈ 122 µM), a zone of inhibition at 1000 µg/mL [2] of 6 mm and a zone of inhibition at 500 µg/mL [3] of 4 mm. It also gave a zone of inhibition at 1000 µg/mL [4] of 9 mm, a zone of inhibition at 500 µg/mL [5] of 7 mm and a zone of inhibition at 1000 µg/mL [6] of 8 mm. The zone of inhibition at 500 µg/mL [7] was 5 mm, the zone of inhibition at 1000 µg/mL [8] was 6 mm and the zone of inhibition at 500 µg/mL [9] was 4 mm. For the same compound, the “inhibition zone (IZ)” value [10] was “inactive”, the “inhibition zone (IZ)” value [11] was “inactive” and the “inhibition zone (IZ)” value [12] was “inactive”. The “inhibition zone (IZ)” value [13] was “inactive”, the “inhibition zone (IZ)” value [14] was “inactive” and the “inhibition zone (IZ)” value [15] was “inactive”. The “inhibition (INH)” value [16] was 29.8%.
With COc1ccc(-c2nc3sc(-c4ccccc4Cl)nn3c2-c2nc3cc([N+](=O)[O-])ccc3[nH]2)cc1 the MIC [1] was 50 µg/mL (≈ 99.4 µM), the “diameter of the inhibition zone (DIZ)” value [2] was “inactive” and the “diameter of the inhibition zone (DIZ)” value [3] was “inactive”. For the same compound, the “diameter of the inhibition zone (DIZ)” value [4] was “inactive”, the “diameter of the inhibition zone (DIZ)” value [5] was “inactive” and the “diameter of the inhibition zone (DIZ)” value [6] was “inactive”. For the same compound, the “diameter of the inhibition zone (DIZ)” value [7] was “inactive”, the “diameter of the inhibition zone (DIZ)” value [8, 17] was “inactive” and the “diameter of the inhibition zone (DIZ)” value [9, 17] was “inactive”. The “inhibition zone (IZ)” value [10] was “inactive”, the “inhibition zone (IZ)” value [11] was “inactive” and the “inhibition zone (IZ)” value [12] was “inactive”. The “inhibition zone (IZ)” value [13] was “inactive”, the “inhibition zone (IZ)” value [14] was “inactive” and the “inhibition zone (IZ)” value [15] was “inactive”. The “inhibition (INH)” value [16] was 22.1%.
Compound Cc1nn2c(-c3nc4ccccc4[nH]3)c(-c3ccc(Cl)cc3)nc2s1 has an MIC [1] of 25 µg/mL (≈ 68.3 µM), a zone of inhibition at 1000 µg/mL [2] of 4 mm and a zone of inhibition at 500 µg/mL [3] of 3 mm. It also gave a zone of inhibition at 1000 µg/mL [4] of 4 mm, a zone of inhibition at 500 µg/mL [5] of 3 mm and a zone of inhibition at 1000 µg/mL [6] of 5 mm. For the same compound, the zone of inhibition at 500 µg/mL [7] was 3 mm, the zone of inhibition at 1000 µg/mL [8] was 3 mm and the zone of inhibition at 500 µg/mL [9] was 1 mm. The zone of inhibition at 1000 µg/mL [10] was 6 mm, the zone of inhibition at 500 µg/mL [11] was 5 mm and the zone of inhibition at 1000 µg/mL [12] was 7 mm. For the same compound, the zone of inhibition at 500 µg/mL [13] was 6 mm, the zone of inhibition at 1000 µg/mL [14] was 6 mm and the zone of inhibition at 500 µg/mL [15] was 4 mm. For the same compound, the “inhibition (INH)” value [16] was 28.8%.
OC(Cn1cncn1)(Cn1cncn1)c1ccc(F)cc1F [FLUCONAZOLE] gave a zone of inhibition at 1000 µg/mL [10] of 14 mm, a zone of inhibition at 500 µg/mL [11] of 10 mm and a zone of inhibition at 1000 µg/mL [12] of 16 mm. For the same compound, the zone of inhibition at 500 µg/mL [13] was 14 mm, the zone of inhibition at 1000 µg/mL [14] was 23 mm and the zone of inhibition at 500 µg/mL [15] was 20 mm.
